This is a sample that favours compounds with a hit; in the whole collection about 3.2% have one here.
mABHD4 FP: ABHD4 inhibitors, primary screen, biochemical, fluorescence polarization, mouse | (Lyso)-N-acylphosphatidylethanolamine lipase (Mus musculus), Q8VD66 | purified mABHD4, FP-Rh probe fluorescence polarization | inhibition, % at 8.92 µM | actives 0.54% (n = 370,000);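 active = inhibition exceeding the mean over every tested compound plus 3 SD, cut at about 30% in these data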
Target sequence (Q8VD66 whole entry, looked up): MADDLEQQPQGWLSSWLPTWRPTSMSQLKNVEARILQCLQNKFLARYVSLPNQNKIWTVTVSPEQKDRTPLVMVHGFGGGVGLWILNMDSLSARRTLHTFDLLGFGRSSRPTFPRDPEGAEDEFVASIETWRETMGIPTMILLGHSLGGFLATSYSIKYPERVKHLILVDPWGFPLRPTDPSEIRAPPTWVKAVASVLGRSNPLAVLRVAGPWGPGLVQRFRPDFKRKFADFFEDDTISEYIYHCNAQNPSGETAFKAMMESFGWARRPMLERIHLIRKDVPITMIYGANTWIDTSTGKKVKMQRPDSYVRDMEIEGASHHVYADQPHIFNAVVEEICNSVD
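System: mouse ABHD4 enzyme, wild type / Medium: HEPES pH 7.0, NaCl, Pluronic buffer / Reagent: FP-Rh activity-based fluorescent probe / Control set: S159A mutant high control, sample median low control / Detection: fluorescence polarization with parallel and perpendicular emission, 525/598 nm / Schedule: 45 min + 60 min at 25 °C / Compound dosing: 8.92 µM, single dose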
HTRA1 inh: HTRA1 serine protease inhibitors, primary screen, biochemical, fluorescence polarization, HTS. actives 0.5% (n = 340,000). inhibition, % at 5.96 µM. Q92743. recombinant HTRA1, FP-rhodamine activity-based probe; in the data active = inhibition above about 36%
LEDGF integ inh: blockers of LEDGF/p75-dependent integrase strand transfer – biochemical, TR-FRET, high throughput, primary screen; HIV-1 integrase (with human LEDGF/p75); AID 743269, 2014; actives 0.64% (n = 370,000); TR-FRET IN-LEDGF/p75 DNA integration, Eu/Cy5; inhibition, % at 3.7 µM;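 active = inhibition above the screen-wide mean plus 3 SD, cut at about 13% in these data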;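 note: signal is the Cy5 over europium emission ratio at 671 and 618 nm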
DAGLB inhibitor: DAGLB lipase inhibitors, primary screen, biochemical, fluorescence, HTS | inhibition, % at 5.17 µM | HEK293T DAGLB membrane lysate, EnzChek fluorogenic substrate | Diacylglycerol lipase-beta (Homo sapiens), Q8NCG7 | actives 0.059% (n = 340,000) | AID 504411, 2011; in the data active = inhibition above about 34%
PRMT1 FP inh: PRMT1 methyltransferase inhibitors, primary screen, biochemical, fluorescence polarization; Protein arginine N-methyltransferase 1 (Homo sapiens), Q99873; recombinant PRMT1, activity-based probe fluorescence polarization; inhibition, % at 2.79 µM; actives 1.3% (n = 370,000); AID 652257, 2013;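 active = inhibition above about 21% made by adding two undisclosed values, limit read from the data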
rCAG RNA binder: binders of r(CAG) RNA repeats, primary screen, biochemical, fluorescence; r(CAG) RNA repeat, TO-PRO-1 dye displacement fluorescence; inhibition, % at 3 µM; actives 1.3% (n = 370,000); AID 651821, 2012;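 active = inhibition above the plate cutoff, the mean of all test compounds on that plate plus 3 SD, cut at about 35% in these data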;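 note: higher means more dye released from RNA so lower well fluorescence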
rCAG bind conf: small molecules binding CAG repeat RNA – biochemical, fluorescence, confirmation. r(CAG) RNA repeat, TO-PRO-1 dye displacement fluorescence. actives 70% (n = 4,300). AID 652065, 2013. inhibition, % at 3 µM. shares compounds with rCAG RNA binder;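 active = inhibition above a per-plate cutoff, the mean inhibition of sample wells plus 3 SD, cut at about 35% in these data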;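 note: loss of TO-PRO-1 fluorescence as compound displaces dye from 1x1 AA loop RNA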
dCAG dye counter: displacement of TO-PRO-1 from CAG DNA duplex, counter-screen for rCAG RNA repeat binder project, biochemical, fluorescence, TO-PRO-1 dye, d(CAG) DNA oligo; inhibition, % at 3 µM; shares compounds with rCAG RNA binder; actives 94% (n = 4,300); d(CAG) DNA oligo TO-PRO-1 dye displacement;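 active = inhibition above its plate's cutoff, the mean test-well inhibition plus 3 SD, cut at about 4.8% in these data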;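 note: hits displace the dye from DNA and so lower well fluorescence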
Numbers stand for hits; . = inactive; / = no result given.

SMILES | mABHD4 FP | HTRA1 inh | LEDGF integ inh | DAGLB inhibitor | PRMT1 FP inh | rCAG RNA binder | rCAG bind conf | dCAG dye counter
COC(=O)c1c(C)oc2ccc(NS(=O)(=O)c3cccs3)cc12 | . | . | . | . | . | . | / | /
CCOC(=O)CSc1ccc2nnc(-c3ccncc3)n2n1 | . | . | . | . | . | . | / | /
Cc1cccc(NC(=O)COc2ccc(/C=C\c3[nH]c(=O)[nH]c(=O)c3[N+](=O)[O-])cc2)c1 | . | . | . | . | . | 87 | 87 | 66
Clc1cccc(Cc2c(-c3cccc(Br)c3)nc3ccc(Cl)cn23)c1 | . | / | . | / | . | 45 | . | 9.9
COc1ccc(OC)c(NC(=O)c2c(NC(=O)CCC(=O)O)sc3c2CCCCC3)c1 | . | . | . | . | . | 41 | 49 | 17
O=S(=O)(Nc1cccc(S(=O)(=O)N2CCCCC2)c1)c1ccc(Cl)s1 | . | . | . | . | . | 46 | 35 | 12
CCOc1ccc(-n2c(=S)sc3c(=O)n(-c4ccc(F)cc4)c(SCC(=O)O)nc32)cc1 | . | . | . | . | . | . | / | /
COCCN(C(=O)CCC(=O)Nc1cc(C)on1)C(C(=O)NC(C)(C)C)c1ccccc1Cl (stereo unspecified) | . | . | . | . | . | . | / | /
CC(C)NC(=O)c1onc(CSc2cccc3ccccc23)c1C(=O)O | . | . | . | . | . | 36.3 | . | 7.2
CCn1c(SCC(=O)Nc2ccc(C)cc2)nnc1-c1cnccn1 | . | . | . | . | . | . | / | /
CCOC(=O)c1cccc(NC(=O)Cn2c(CC(=O)NC)nc3ccccc32)c1 | . | . | . | . | . | . | / | /
O=C(CNS(=O)(=O)c1ccc(Br)cc1)N1CCN(c2ccc(F)cc2)CC1 | . | . | . | . | . | . | / | /
Cc1ccc(N=C2NC(=O)/C(=C\c3ccco3)S2)cc1 | . | . | . | . | . | 42 | . | 15
COC(=O)CC1=NN(c2ccccc2)C(=O)/C1=C\c1ccc(OC)cc1 | . | . | . | . | . | 42 | . | 8.3
CCN1C(=O)[C@H]2[C@@H](c3ccc(C)cc3)N3C(=O)N(c4ccc(C(F)(F)F)cc4)C(=O)[C@@]3(CC(C)C)[C@H]2C1=O | . | . | . | . | . | . | / | /
Cc1ccc(CN2CCC(CO)(CC3CCCCO3)CC2)o1 (stereo unspecified) | . | . | . | . | . | . | / | /
Cc1cccc(N(CC(=O)Nc2ccc(CC#N)cc2)S(C)(=O)=O)c1 | . | . | . | . | . | . | / | /
C=CCOC(=O)C1=C(C)NC(=O)NC1c1ccc(OCC)cc1 (stereo unspecified) | . | . | . | . | . | . | / | /
Cc1onc(-c2ccccc2Cl)c1C(=O)Nc1nnc(-c2cccc([N+](=O)[O-])c2)s1 | . | . | . | . | . | 41.9 | . | 7.4
COc1ccccc1C(=O)COC(=O)c1cnc(C)cn1 | . | . | . | . | . | . | / | /
Cc1cc(N2CCN(S(C)(=O)=O)C[C@H]2C)ccc1N1CCN(Cc2ccccc2)[C@H](C)C1 | . | / | . | / | . | . | / | /
Cc1ccc(-c2nc3c(Cl)cc(Cl)cc3c(=O)n2O)cc1 | . | . | . | . | . | 57.8 | . | .
S=c1[nH]nc(-c2n[nH]c3c2CCC3)n1N=Cc1ccc(OCc2ccccc2)cc1 | . | / | . | / | . | 37.9 | 43.1 | 13.8

Screening results deposited in PubChem by The Scripps Research Institute Molecular Screening Center.
